Assay results reported in ChEMBL document CHEMBL6177924, “Synthesis and antifungal evaluation of new azole derivatives containing 1,2,3-triazole” (RSC Med Chem, 2025).
In brackets after ≈: the same amount, converted by molar mass. Activity calls are given as the source filed them. No cut-off for these calls is given here.

What was measured:
Candida albicans [1] = test: Antifungal activity against drug resistant Candida albicans SC5314-FR assessed as inhibition of fungal growth incubated for 24 hrs by CLSI protocol based microdilution method; format: functional
Method in brief: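 Fluconazole-resistant strain derived from SC5314 by fluconazole exposure. Log-phase cells at 1×10^5 CFU/mL in SDB. Drug fivefold serial dilutions, 200–0.064 µg/mL final, DMSO <0.1%, triplicate wells, 200 µL. Incubated 30 °C for 24 h and read at OD630. Growth, blank and fluconazole controls included. Run three times.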

Candida albicans [2] = test: Antifungal activity against drug sensitive Candida albicans SC5314 assessed as inhibition of fungal growth incubated for 24 hrs by CLSI protocol based microdilution method; format: functional
Method in brief: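 Broth microdilution of log-phase C. albicans at 1×10^5 CFU/mL in Sabouraud liquid medium (SDB). Compounds serially diluted 5-fold to final 200-0.064 µg/mL, DMSO below 0.1%. Triplicate wells, 200 µL final volume, with growth, blank and fluconazole controls. Incubated 24 h at 30 °C, OD read at 630 nm; experiment repeated three times.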

Candida albicans [3] = test: Induction of morphological changes in Candida albicans assessed as blurred spacing between cell wall and cell membrane incubated for 16 to 24 hrs by transmission electron microscopic analysis; format: functional, organism-based; conditions: time 16-24 hrs
Method in brief: (§1)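 Cells at 5×10^5 CFU/mL in SDB with drug (0.27, 0.53, 1.06 µg/mL), fluconazole or no drug. Shaken 150 r/min at 30 °C for 16–24 h, pelleted and PBS-washed. Fixed in 3% paraformaldehyde/2.5% glutaraldehyde at 4 °C, post-fixed in 1% OsO4, acetone-dehydrated and Epon-812 embedded. 60–90 nm sections stained with uranyl acetate and lead citrate, imaged by TEM.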

Candida albicans [4] = test: Antifungal activity against Candida albicans SC5314 assessed as inhibition of fungal growth measured up to 48 hrs by time-killing curve analysis; format: functional, organism-based
Method in brief: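 Log-phase cells at 1×10^5 CFU/mL in SDB, 10 mL per group. Drug at 0.27, 0.53 or 1.06 µg/mL, plus fluconazole and untreated controls. Shaken 150 r/min at 30 °C. Samples taken at 0, 4, 8, 12, 24, 36 and 48 h and read at A630, triplicate wells. Absorbance plotted against time.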

Candida albicans [5] = test: Antifungal activity against Candida albicans assessed as inhibition of mycelia formation measured after 4 to 8 hrs by inverted microscopic analysis; format: functional, organism-based; conditions: time 4-8 hrs
Method in brief: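 Hyphae induced in SD + 10% FBS or in Spider medium, log-phase cells at 1×10^5 CFU/mL. Drug at 0.27, 0.53 or 1.06 µg/mL, with fluconazole and drug-free controls, 1 mL per well in 24-well plates, triplicate. […], and mycelium formation viewed and photographed by inverted microscope at 4 and 8 h.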

Candida albicans [6] = test: Induction of morphological changes in Candida albicans assessed as loose distribution of cytoplasm incubated for 16 to 24 hrs by transmission electron microscopic analysis; format: functional, organism-based; conditions: time 16-24 hrs; method in brief: as §1
Cell membrane [7] = test: Induction of cell membrane permeability in Candida albicans assessed as increase in red fluorescence incubated for 16 to 24 hrs by PI staining based fluorescence microscopic analysis; format: subcellular; conditions: time 16-24 hrs
Method in brief: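 C. albicans at 1×10^5 CFU/mL in SDB grown with drug (0.27, 0.53, 1.06 µg/mL), fluconazole or no drug at 30 °C, 150 r/min, for 16-24 h. Cells washed and resuspended in PBS at 2×10^6 CFU/mL. Stained with propidium iodide (final 5 µg/mL) 30 min at room temperature in the dark, then washed. Imaged by fluorescence microscopy and fluorescence intensity measured.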

Candida albicans [8] = test: Induction of morphological changes in Candida albicans assessed as absence of intracellular substance incubated for 16 to 24 hrs by transmission electron microscopic analysis; format: functional, organism-based; conditions: time 16-24 hrs; method in brief: as §1
Candida albicans [9] = test: Antibiofilm activity in Candida albicans SC5314 assessed as decrease in number of mycelia measured after 24 hrs by inverted microscopic analysis; format: functional, organism-based
Method in brief: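 Log-phase cells at 1×10^5 CFU/mL in RPMI1640 + 10% FBS allowed to adhere 90 min at 30 °C in 24-well plates. Excess medium removed, then 1 mL medium with or without drug (0.27, 0.53, 1.06 µg/mL; fluconazole group) added for 24 h at 30 °C. Crystal violet stain 30 min, PBS washes ×3, biofilm viewed by inverted microscope.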

Cell membrane [10] = test: Induction of cell membrane permeability in Candida albicans assessed as increase in fluorescence intensity by multifunctional enzymatic assay; format: subcellular
Candida albicans [11] = test: Induction of morphological changes in Candida albicans assessed as normal cell wall appearance incubated for 16 to 24 hrs by transmission electron microscopic analysis; format: functional, organism-based; conditions: time 16-24 hrs; method in brief: as §1
16HBE14o- = test: Cytotoxicity against human 16HBE14o- cells assessed as reduction in cell viability 0.032 to 100 microg/ml incubated for 48 hrs by CCK8 assay; format: toxicity, cell-based; conditions: dose 0.032-100 µg/ml
Method in brief: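 16HBE cells seeded in RPMI1640 + 10% FBS + 1% antibiotics and attached 24 h at 37 °C. Medium replaced with drug in fivefold dilutions from 100 µg/mL, with fluconazole, growth and blank controls. Incubated 48 h, then CCK8 reagent added and plates incubated for viability read-out.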

Row | SMILES | MIC50 (Candida albicans [1]) | MIC50 (Candida albicans [2]) | other results
1 | O=C(Cn1cc(COC(Cn2ccnc2)c2ccc(Cl)cc2Cl)nn1)c1ccccc1 (stereo unspecified) | 23.4 µg/mL (≈ 51.3 µM) | 1.61 µg/mL (≈ 3.53 µM) | 
2 | C=CCn1cc(COC(Cn2ccnc2)c2ccc(Cl)cc2Cl)nn1 (stereo unspecified) | 77.9 µg/mL (≈ 206 µM) | 29.4 µg/mL (≈ 77.8 µM) | 
3 | Fc1ccc(Cn2cc(COC(Cn3ccnc3)c3ccc(Cl)cc3Cl)nn2)cc1F (stereo unspecified) | 21.4 µg/mL (≈ 46 µM) | 11.4 µg/mL (≈ 24.7 µM) | 
4 | Clc1ccc(Cn2cc(COC(Cn3ccnc3)c3ccc(Cl)cc3Cl)nn2)cc1 (stereo unspecified) | 11 µg/mL (≈ 23.7 µM) | 1.78 µg/mL (≈ 3.85 µM) | 
5 | CC(=O)Cn1cc(COC(Cn2ccnc2)c2ccc(Cl)cc2Cl)nn1 (stereo unspecified) | > 200 µg/mL | 90.8 µg/mL (≈ 230 µM) | 
6 | O=C(Cn1cc(COC(Cn2ccnc2)c2ccc(Cl)cc2Cl)nn1)c1ccc(Br)cc1 (stereo unspecified) | 9.83 µg/mL (≈ 18.4 µM) | 0.51 µg/mL (≈ 0.953 µM) | 
7 | COC(=O)Cn1cc(COC(Cn2ccnc2)c2ccc(Cl)cc2Cl)nn1 (stereo unspecified) | > 200 µg/mL | 1.62 µg/mL (≈ 3.95 µM) | 
8 | N#Cc1ccc(Cn2cc(COC(Cn3ccnc3)c3ccc(Cl)cc3Cl)nn2)cc1 (stereo unspecified) | 93.2 µg/mL (≈ 206 µM) | 26.1 µg/mL (≈ 57.6 µM) | 
9 | Clc1ccc(C(Cn2ccnc2)OCc2cn(Cc3ccc4ccccc4c3)nn2)c(Cl)c1 (stereo unspecified) | 4.57 µg/mL (≈ 9.55 µM) | 1.57 µg/mL (≈ 3.28 µM) | 
10 | ClCCn1cc(COC(Cn2ccnc2)c2ccc(Cl)cc2Cl)nn1 (stereo unspecified) | 14.1 µg/mL (≈ 35.3 µM) | 1.2 µg/mL (≈ 2.99 µM) | 
11 | O=C(Cn1cc(COC(Cn2ccnc2)c2ccc(Cl)cc2Cl)nn1)c1ccc(F)cc1 (stereo unspecified) | 15.9 µg/mL (≈ 33.6 µM) | 1.17 µg/mL (≈ 2.47 µM) | 
12 | Clc1ccc(C(Cn2ccnc2)OCc2cn(C/C=C/c3ccccc3)nn2)c(Cl)c1 (stereo unspecified) | 11.5 µg/mL (≈ 25.2 µM) | 1.57 µg/mL (≈ 3.46 µM) | 
13 | COC(=O)/C=C/c1ccc(Cn2cc(COC(Cn3ccnc3)c3ccc(Cl)cc3Cl)nn2)cc1 (stereo unspecified) | 17.8 µg/mL (≈ 34.8 µM) | 16.5 µg/mL (≈ 32.2 µM) | 
14 | O=C(Cn1cc(COC(Cn2ccnc2)c2ccc(Cl)cc2Cl)nn1)c1ccccc1Cl (stereo unspecified) | 24.1 µg/mL (≈ 49 µM) | 4.71 µg/mL (≈ 9.6 µM) | 
15 | Clc1ccc(C(Cn2ccnc2)OCc2cn(Cc3ccc(Br)cc3)nn2)c(Cl)c1 (stereo unspecified) | 9.03 µg/mL (≈ 17.8 µM) | 1.33 µg/mL (≈ 2.62 µM) | 
16 | Clc1ccc(C(Cn2ccnc2)OCc2cn(Cc3ccccc3)nn2)c(Cl)c1 (stereo unspecified) | 21.5 µg/mL (≈ 50.2 µM) | 6.63 µg/mL (≈ 15.5 µM) | 
17 | OC(Cn1cncn1)(Cn1cncn1)c1ccc(F)cc1F [FLUCONAZOLE] | > 200 µg/mL | 1.52 µg/mL (≈ 4.96 µM) | Activity (Candida albicans [3]): Active; Activity (Candida albicans [4]): Active; Activity (Candida albicans [5]): Active; Activity (Candida albicans [6]): Active; Activity (Cell membrane [7]): Active; Small Amount Of Red Fluorescence Observed; Activity (Candida albicans [8]): Active; Activity (Candida albicans [9]): Active; Activity (Cell membrane [10]): Active; Activity (Candida albicans [11]): Active; Activity (16HBE14o-): Non-toxic
18 | FC(F)(F)c1ccc(Cn2cc(COC(Cn3ccnc3)c3ccc(Cl)cc3Cl)nn2)cc1 (stereo unspecified) | 15 µg/mL (≈ 30.1 µM) | 9.77 µg/mL (≈ 19.7 µM) | 
19 | O=[N+]([O-])c1ccc(Cn2cc(COC(Cn3ccnc3)c3ccc(Cl)cc3Cl)nn2)cc1 (stereo unspecified) | 72.4 µg/mL (≈ 153 µM) | 21.6 µg/mL (≈ 45.6 µM) | 
20 | O=C(Cn1cc(COC(Cn2ccnc2)c2ccc(Cl)cc2Cl)nn1)c1ccc(Cl)cc1Cl (stereo unspecified) | 19.9 µg/mL (≈ 37.9 µM) | 8.72 µg/mL (≈ 16.6 µM) | 
21 | O=C(Cn1cc(COC(Cn2ccnc2)c2ccc(Cl)cc2Cl)nn1)c1ccc(F)cc1F (stereo unspecified) | 19.3 µg/mL (≈ 39.2 µM) | 0.69 µg/mL (≈ 1.4 µM) | 
22 | Cc1ccc(C(=O)Cn2cc(COC(Cn3ccnc3)c3ccc(Cl)cc3Cl)nn2)cc1 (stereo unspecified) | 26.2 µg/mL (≈ 55.6 µM) | 3.34 µg/mL (≈ 7.1 µM) | 
23 | COc1ccc(C(=O)Cn2cc(COC(Cn3ccnc3)c3ccc(Cl)cc3Cl)nn2)cc1OC (stereo unspecified) | 58.6 µg/mL (≈ 113 µM) | 16.6 µg/mL (≈ 32.2 µM) | 
